In brackets after ≈: the same amount, converted by molar mass. Activity calls are given as the source filed them. The calls are words filed in the database; no cut-off is given here.
What was measured:
Staphylococcus aureus [1] = assay: Antibacterial activity against Staphylococcus aureus ATCC 6538 assessed as growth inhibition after 48 hrs by two-fold serial dilution assay; format: functional; settings: ATCC 6538, 48 h
Procedure, shortened: (§1)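 Twofold serial broth dilution run on compounds giving inhibition zones of 13 mm or more. Organisms pre-grown in suitable broth at 37 °C, 24 h for bacteria and 48 h for fungi. Dilution series 200, 100, 50, 25, 12.5, 6.25. Each 5 mL tube inoculated with 0.1 mL and incubated 37 °C for 48 h. Tubes scored for presence or absence of growth.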

Escherichia coli = assay: Antibacterial activity against Escherichia coli ATCC 25922 assessed as growth inhibition at 1 mg/mL after 24 hrs by agar-cup diffusion method; format: functional; settings: ATCC 25922, 24 h, read-out: DIZ
Procedure, shortened: (§2)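 Agar-cup diffusion: 1 mL of 6 h broth culture seeded per 100 mL molten sterile agar at 45 °C and poured into plates. 8 mm cups cut, each filled with 0.1 mL of 1 mg/mL test solution. Incubated 37 °C for 24 h, 48 h for C. albicans. DMSO control per organism. Inhibition zone diameter in mm, mean of three measurements.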

Aspergillus niger = assay: Antifungal activity against Aspergillus niger assessed as growth inhibition at 1 mg/mL after 24 hrs by agar-cup diffusion method; format: functional, organism-based; procedure, shortened: as §2
PC-3 = assay: Cytotoxicity against human PC3 cells assessed as growth inhibition at 10 uM after 48 hrs by SRB assay; format: functional; settings: PC-3, 48 h, read-out: GI
Procedure, shortened: (§3)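 NCI-60 one-dose primary screen run by the NCI Drug Evaluation Branch across the full 60-line panel. Single high-dose treatment with 48 h continuous drug exposure. Cell growth estimated by sulforhodamine B protein staining. Results given as percent growth of treated cells and expressed as percentage growth inhibition.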

Staphylococcus aureus [2] = assay: Antibacterial activity against Staphylococcus aureus ATCC 6538 assessed as growth inhibition at 1 mg/mL after 24 hrs by agar-cup diffusion method; format: functional; settings: ATCC 6538, 24 h, read-out: DIZ; procedure, shortened: as §2
RPMI-8226 = assay: Cytotoxicity against human RPMI8226 cells assessed as growth inhibition at 10 uM after 48 hrs by SRB assay; format: functional; settings: RPMI-8226, 48 h, read-out: GI; procedure, shortened: as §3
Pseudomonas aeruginosa [3] = assay: Bactericidal activity against Pseudomonas aeruginosa ATCC 27853 after 18 hrs; format: functional; settings: ATCC 27853, 18 h
Procedure, shortened: (§4)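 Continuation of the broth-dilution MIC test. A loopful from each tube without visible growth spread on a quarter of a Mueller-Hinton agar plate and incubated 18 h. Lowest concentration giving no growth on subculture taken as the MBC.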

Pseudomonas aeruginosa [4] = assay: Antibacterial activity against Pseudomonas aeruginosa ATCC 27853 assessed as growth inhibition after 48 hrs by two-fold serial dilution assay; format: functional; settings: ATCC 27853, 48 h; procedure, shortened: as §1
[5] = Cytotoxicity against human Hs578T cells assessed as growth inhibition at 10 uM after 48 hrs by SRB assay; format: functional; settings: Hs-578T, read-out: GI; procedure, shortened: as §3
CCRF-CEM = assay: Cytotoxicity against human CCRF-CEM cells assessed as growth inhibition at 10 uM after 48 hrs by SRB assay; format: functional; settings: read-out: GI; procedure, shortened: as §3
SK-MEL-5 = assay: Cytotoxicity against human SK-MEL-5 cells assessed as growth inhibition at 10 uM after 48 hrs by SRB assay; format: functional; settings: SK-MEL-5, 48 h, read-out: GI; procedure, shortened: as §3
[6] = Cytotoxicity against human UO31 cells assessed as growth inhibition at 10 uM after 48 hrs by SRB assay; format: functional; settings: UO-31, 48 h, read-out: GI; procedure, shortened: as §3
LOX IMVI = assay: Cytotoxicity against human LOXIMVI cells assessed as growth inhibition at 10 uM after 48 hrs by SRB assay; format: functional; settings: read-out: GI; procedure, shortened: as §3
Candida albicans [7] = assay: Fungicidal activity against Candida albicans ATCC 10231 after 18 hrs; format: functional; settings: ATCC 10231, 18 h; procedure, shortened: as §4
Candida albicans [8] = assay: Antifungal activity against Candida albicans ATCC 10231 assessed as growth inhibition after 48 hrs by two-fold serial dilution assay; format: functional; settings: ATCC 10231, 48 h; procedure, shortened: as §1

SMILES	MIC (Staphylococcus aureus [1])	zone of inhibition at 1000 µg/mL (Escherichia coli)	growth inhibition (GI) (Aspergillus niger)	inhibition of growth at 10 µM (PC-3)	zone of inhibition at 1000 µg/mL (Staphylococcus aureus [2])	inhibition of growth at 10 µM (RPMI-8226)	MBC (Pseudomonas aeruginosa [3])	MIC (Pseudomonas aeruginosa [4])	inhibition of growth at 10 µM [5]	inhibition of growth at 10 µM (CCRF-CEM)	inhibition of growth at 10 µM (SK-MEL-5)	inhibition of growth at 10 µM [6]	inhibition of growth at 10 µM (LOX IMVI)	MFC (Candida albicans [7])	MIC (Candida albicans [8])
CCOC(=O)c1sc(NS(=O)(=O)c2ccccc2)nc1C	25 µg/mL (≈ 76.6 µM)	> 13 mm	inactive	< 10%	> 13 mm	< 10%	200 µg/mL (≈ 613 µM)	100 µg/mL (≈ 306 µM)	< 10%	< 10%	< 10%	13%	< 10%	–	–
Cc1nc(NC(=O)Nc2ccccc2)sc1C(=O)NN	12.5 µg/mL (≈ 42.9 µM)	> 13 mm	inactive	< 10%	> 13 mm	< 10%	100 µg/mL (≈ 343 µM)	50 µg/mL (≈ 172 µM)	2.83%	< 10%	2.35%	28%	10.1%	25 µg/mL (≈ 85.8 µM)	25 µg/mL (≈ 85.8 µM)
Cc1nc(NC(=S)Nc2ccc(F)cc2)sc1C(=O)NN	6.25 µg/mL (≈ 19.2 µM)	> 13 mm	inactive	2.36%	> 13 mm	< 10%	50 µg/mL (≈ 154 µM)	50 µg/mL (≈ 154 µM)	2.23%	< 10%	5.01%	11%	6.73%	12.5 µg/mL (≈ 38.4 µM)	12.5 µg/mL (≈ 38.4 µM)
Cc1nc(NC(=O)NC2CCCCC2)sc1C(=O)NN	25 µg/mL (≈ 84.1 µM)	> 13 mm	inactive	< 10%	> 13 mm	< 10%	200 µg/mL (≈ 673 µM)	100 µg/mL (≈ 336 µM)	< 10%	< 10%	< 10%	16%	7.54%	100 µg/mL (≈ 336 µM)	50 µg/mL (≈ 168 µM)
CCOC(=O)c1sc(NC(=O)NC2CCCCC2)nc1C	50 µg/mL (≈ 161 µM)	> 13 mm	inactive	< 10%	> 13 mm	4.13%	–	–	8.4%	6.76%	8.95%	10.6%	13%	–	–
Cc1nc(N)sc1C(=O)Nc1ccc(F)cc1	12.5 µg/mL (≈ 49.7 µM)	> 13 mm	inactive	< 10%	> 13 mm	< 10%	–	–	14.2%	< 10%	6.65%	11.8%	< 10%	100 µg/mL (≈ 398 µM)	100 µg/mL (≈ 398 µM)
CCOC(=O)c1sc(NC(=O)Nc2ccccc2)nc1C	25 µg/mL (≈ 81.9 µM)	> 13 mm	inactive	4.18%	> 13 mm	22.8%	100 µg/mL (≈ 327 µM)	50 µg/mL (≈ 164 µM)	6.4%	22%	4.58%	16.1%	4.13%	25 µg/mL (≈ 81.9 µM)	25 µg/mL (≈ 81.9 µM)
CCOC(=O)c1sc(NC(=O)c2cc(OC)c(OC)c(OC)c2)nc1C	6.25 µg/mL (≈ 16.4 µM)	> 13 mm	inactive	35%	> 13 mm	17%	100 µg/mL (≈ 263 µM)	50 µg/mL (≈ 131 µM)	11.2%	11.7%	5.59%	24.3%	3.7%	–	–
